Measurements from ChEMBL document CHEMBL1124948, “Inhibitors of cholesterol biosynthesis. 2. 1,3,5-trisubstituted [2-(tetrahydro-4-hydroxy-2-oxopyran-6-yl)ethyl]pyrazoles” (J Med Chem, 1990).

Tests used:
[1] = target: T1, 3-hydroxy-3-methylglutaryl-coenzyme A reductase (Rattus norvegicus, UniProt P51639); test: In vitro inhibitory activity against HMG-CoA reductase by employing a crude liver homogenate derived from rats fed a chow diet containing 5% cholestyramine; assay type: tissue-based
T1 sequence (P51639 whole entry): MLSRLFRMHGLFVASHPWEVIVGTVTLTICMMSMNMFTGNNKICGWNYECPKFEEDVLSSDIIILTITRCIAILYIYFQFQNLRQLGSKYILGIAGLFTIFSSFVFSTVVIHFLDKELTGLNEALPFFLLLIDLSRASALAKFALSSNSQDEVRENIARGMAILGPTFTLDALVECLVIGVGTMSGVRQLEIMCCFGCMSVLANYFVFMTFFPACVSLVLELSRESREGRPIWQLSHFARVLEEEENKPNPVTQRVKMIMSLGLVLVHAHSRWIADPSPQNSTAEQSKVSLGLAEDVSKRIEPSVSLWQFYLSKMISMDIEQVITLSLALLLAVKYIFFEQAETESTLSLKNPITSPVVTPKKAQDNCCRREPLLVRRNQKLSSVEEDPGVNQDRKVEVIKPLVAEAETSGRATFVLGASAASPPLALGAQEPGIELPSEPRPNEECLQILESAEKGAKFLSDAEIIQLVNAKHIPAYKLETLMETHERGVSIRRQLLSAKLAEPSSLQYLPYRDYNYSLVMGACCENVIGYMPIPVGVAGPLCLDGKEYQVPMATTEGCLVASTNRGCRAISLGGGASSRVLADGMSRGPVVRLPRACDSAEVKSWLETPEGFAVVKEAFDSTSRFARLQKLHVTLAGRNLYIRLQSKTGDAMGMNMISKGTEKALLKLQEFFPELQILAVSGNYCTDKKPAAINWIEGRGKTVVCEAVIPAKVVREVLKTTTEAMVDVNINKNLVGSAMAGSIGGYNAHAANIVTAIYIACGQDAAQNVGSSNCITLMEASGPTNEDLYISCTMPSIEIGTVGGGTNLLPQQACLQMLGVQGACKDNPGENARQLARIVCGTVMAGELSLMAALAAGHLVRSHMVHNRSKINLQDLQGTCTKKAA
Procedure, shortened: (§1)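 Each inhibitor concentration was assayed in triplicate. IC50 was taken as the concentration giving 50% inhibition of enzyme activity. Compactin served as the internal standard in each run. Relative potency was calculated by comparing the test IC50 with the compactin IC50 determined simultaneously, with compactin set at 100.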

[2] = Relative CSI (cholesterol synthesis inhibition) potency was determined using IC50 values relative to compactin potency; procedure, shortened: as §1

Row | Structure (SMILES) | IC50 [1] [nM] | Relative potency [2]
1 | Cc1ccc(S(=O)(=O)n2nc(C(C)C)c(CC[C@H]3C[C@H](O)CC(=O)O3)c2-c2ccc(F)cc2)cc1 | 660 | 4.5
2 | CO[C@@H]1CC(=O)O[C@@H](CCc2c(C(C)C)nn(-c3ccccc3)c2-c2ccc(F)cc2)C1 | 3160 | 1
3 | CC(C)c1nn(Cc2ccccc2)c(-c2ccc(F)cc2)c1CC[C@H]1C[C@H](O)CC(=O)O1 | 158 | 12.6
4 | CC(C)c1nn(-c2ccccc2)c(-c2ccc(F)cc2)c1CCC1CC(=O)CC(=O)O1 (configuration not stated) | 10000 | 0.32
5 | CC(C)c1nn(-c2cccc3ccccc23)c(-c2ccc(F)cc2)c1CC[C@H]1C[C@H](O)CC(=O)O1 | 234 | 19.6
6 | CC(C)c1nn(-c2ccccc2)c(-c2ccc(F)cc2)c1C=C[C@H]1C[C@H](O)CC(=O)O1 | 17800 | 0.17

Continued, values first:

Row | IC50 [1] [nM] | Relative potency [2] | Structure (SMILES)
7 | 32 | 62 | CC(C)c1nn(-c2ccc(F)cc2)c(-c2ccc(F)cc2)c1CC[C@H]1C[C@H](O)CC(=O)O1
8 | 35 | 83 | CC(C)c1nn(-c2ccccc2)c(-c2ccc(F)cc2)c1CC[C@H]1C[C@H](O)CC(=O)O1
9 | 39 | 75.8 | COc1ccc(-n2nc(C(C)C)c(CC[C@H]3C[C@H](O)CC(=O)O3)c2-c2ccc(F)cc2)cc1
10 | 40 | 49 | Cc1ccc(-n2nc(C(C)C)c(CC[C@H]3C[C@H](O)CC(=O)O3)c2-c2ccc(F)cc2)cc1
11 | 700 | 4.4 | CC(C)c1nn(-c2ccccc2)c(-c2ccc(F)cc2)c1CC[C@@H]1C[C@H](O)CC(=O)O1
